Entries after “also recorded” stand apart in the source; their conditions may differ.
What was measured:
[1] = molecular target: T1, PTP1B1-405 (Homo sapiens, UniProt P18031); assay: PTP assay with DiFMUP substrate; type: biochemical
T1 sequence (P18031 1-405): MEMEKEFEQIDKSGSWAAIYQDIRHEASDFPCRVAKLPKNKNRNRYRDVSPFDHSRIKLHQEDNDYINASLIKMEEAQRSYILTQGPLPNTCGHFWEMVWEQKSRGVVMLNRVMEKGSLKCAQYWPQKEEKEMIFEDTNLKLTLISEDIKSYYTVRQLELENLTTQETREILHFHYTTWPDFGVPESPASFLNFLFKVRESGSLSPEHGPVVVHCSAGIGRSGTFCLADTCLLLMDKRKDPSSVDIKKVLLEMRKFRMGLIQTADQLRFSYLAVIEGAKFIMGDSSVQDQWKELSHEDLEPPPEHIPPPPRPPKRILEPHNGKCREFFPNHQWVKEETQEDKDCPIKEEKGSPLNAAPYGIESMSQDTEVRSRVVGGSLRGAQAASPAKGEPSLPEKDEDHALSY

[2] = molecular target: T1, PTP1B1-405; assay: Direct binding assay with [3H]-MSI-1436
[3] = molecular target: T2, CFP-PTP1B1-321-YFP (Homo sapiens, UniProt P18031); assay: Intramolecular FRET titration; type: binding; details: excitation at 440 nm, 0–5 μM MSI-1436
T2 sequence (P18031 1-321): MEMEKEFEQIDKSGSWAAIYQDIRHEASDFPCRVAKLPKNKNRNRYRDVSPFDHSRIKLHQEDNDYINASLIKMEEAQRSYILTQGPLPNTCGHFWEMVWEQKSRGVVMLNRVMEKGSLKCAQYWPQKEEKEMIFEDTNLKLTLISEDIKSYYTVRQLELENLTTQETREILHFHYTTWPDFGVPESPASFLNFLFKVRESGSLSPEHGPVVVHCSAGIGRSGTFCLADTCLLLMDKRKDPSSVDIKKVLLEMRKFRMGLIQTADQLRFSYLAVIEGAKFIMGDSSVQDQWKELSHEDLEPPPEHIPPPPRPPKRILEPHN

[4] = molecular target: T3, PTP1B (1-367) (Homo sapiens, UniProt P18031); assay: PTP assay, truncation mutant; type: biochemical; details: similar to PTP1B1-321
T3 sequence (P18031 1-367): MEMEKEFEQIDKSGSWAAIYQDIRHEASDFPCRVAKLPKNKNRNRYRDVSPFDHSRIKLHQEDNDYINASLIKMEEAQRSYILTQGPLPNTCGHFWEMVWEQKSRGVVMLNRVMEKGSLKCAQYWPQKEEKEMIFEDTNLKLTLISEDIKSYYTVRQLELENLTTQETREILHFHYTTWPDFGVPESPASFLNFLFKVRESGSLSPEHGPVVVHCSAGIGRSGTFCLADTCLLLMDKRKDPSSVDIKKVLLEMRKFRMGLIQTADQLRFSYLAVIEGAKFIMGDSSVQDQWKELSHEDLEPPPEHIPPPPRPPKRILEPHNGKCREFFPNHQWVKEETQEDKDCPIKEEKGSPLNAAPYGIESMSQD
Procedure, shortened: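 Continuous fluorescence PTP assay with 10 nM purified PTP1B and 10 μM DiFMUP substrate. Emission at 450 nm was monitored for 20 minutes.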

[5] = molecular target: T1, PTP1B1-405; assay: Binding of recombinant protein to bead-immobilized compound; details: in vitro
Procedure, shortened: (§1)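 Beads were washed in the same buffer plus 0.01% NP-40 and 1% glycerol, then heat-eluted in SDS sample buffer. Eluates were run on 10% SDS-PAGE and stained with Coomassie or silver.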

[6] = molecular target: T4, PTP1B1-321 (Homo sapiens, UniProt P18031); assay: as above; details: in vitro
T4 sequence (P18031 1-321): T2 sequence (P18031 1-321)
Procedure, shortened: as §1

[7] = molecular target: T5, PTP1B in tumor lysates from NDL2 mice (Mus musculus, UniProt P35821); assay: Binding assay with bead-immobilized compound in tumor lysates; details: confirmed by immunoblotting
T5 sequence (P35821 1-432): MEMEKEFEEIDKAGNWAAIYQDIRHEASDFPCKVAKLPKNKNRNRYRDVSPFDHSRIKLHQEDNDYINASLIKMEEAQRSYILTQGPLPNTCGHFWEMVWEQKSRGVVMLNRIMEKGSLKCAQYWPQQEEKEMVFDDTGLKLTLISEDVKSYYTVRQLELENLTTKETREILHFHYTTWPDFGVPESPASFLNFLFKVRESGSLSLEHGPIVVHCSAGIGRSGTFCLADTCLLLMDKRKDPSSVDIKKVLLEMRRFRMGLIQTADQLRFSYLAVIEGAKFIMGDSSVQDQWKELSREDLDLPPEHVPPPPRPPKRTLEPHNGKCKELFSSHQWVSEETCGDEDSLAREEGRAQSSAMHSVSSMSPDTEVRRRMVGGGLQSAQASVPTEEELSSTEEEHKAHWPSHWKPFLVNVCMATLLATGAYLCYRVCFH
Procedure, shortened: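 Test compound was coupled through its primary amine to NHS-activated magnetic beads (1 mM, 100 mM triethylamine, 8 h, 4°C), and free NHS groups were blocked with 0.8 M aminoethanol. Beads were incubated with 0–1 mg NDL2 tumour lysate protein and washed. Bound protein was eluted by heat in SDS sample buffer, run on 10% SDS-PAGE and identified by immunoblotting. Beads carrying a related amine compound served as negative control.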

[8] = tested on: BT-474 cells; assay: Cell migration assay; type: cell-based; details: HER2-positive, MSI-1436 5 µM
[9] = tested on: panel of breast cancer cells; assay: Cell proliferation assay; type: cell-based
Procedure, shortened: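 Cells (1 × 10^4) per well were grown 12–96 hours in growth medium without or with test compound (2 and 5 μM). Proliferation was read by CellTiter-Glo luminescence.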

[10] = tested on: tyrosine phosphorylation-dependent signaling in tumors; assay: Immunoblotting of tumor lysates from NDL2 mice; type: in vivo; details: tumor samples from treated NDL2 animals
Procedure, shortened: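 Tumours from treated NDL2 mice were dissected free of connective tissue, ground under liquid nitrogen and lysed 30 min on ice. Lysis buffer: HEPES pH 7.4, glycerol, Triton X-100, NaCl, EGTA, 1 mM orthovanadate, 20 mM NaF, protease inhibitors. Lysates were cleared at 12,000 x g, 15 min, 4 °C. Lysate (20 μg) was blotted with anti-phosphotyrosine (4G10), anti-p62DOK and anti-phospho-Erk, then stripped and reprobed with total-protein antibodies.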

[11] = tested on: BT474 xenografts re-expressing wild type or L192A/S372P PTP1B; assay: BT474 xenografts with PTP1B suppressed and re-expressed; type: in vivo, mouse; details: 5 mg/kg, two independent experiments
Procedure, shortened: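 BT474 cells with PTP1B suppressed by RNAi and re-expressing wild type or mutant PTP1B were used. Luciferase-expressing cells (5×10^6) were injected orthotopically into mammary fat pads of SCID-beige mice in 1:1 DMEM/growth factor-reduced Matrigel. Mice were randomised to saline or test compound 5 mg/kg i.p. every third day. Tumours were followed by luciferin imaging and by palpation (volume = width2 × length/2) three times weekly.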

- mode of inhibition [1]: reversible non-competitive inhibitor
- Hill coefficient ([2]; Hill plot): 1.3
- stoichiometry ([2]; scintillation counting): 2 mol/mol
- FRET [3]: did not result in FRET
- inhibitory potency compared to PTP1B1-405 and PTP1B1-394 [4]: lower
- binding to bead-immobilized compound [5]: bound
- binding to bead-immobilized compound [6]: bound
Compound: CC(C)[C@@H](CC[C@@H](C)[C@H]1CC[C@H]2[C@@H]3[C@H](O)C[C@H]4C[C@@H](NCCCNCCCCNCCCN)CC[C@]4(C)[C@H]3CC[C@]12C)OS(=O)(=O)O [MSI-1436, Trodusquemine]
- retention of 50 kDa band (PTP1B) by compound beads [7]: PTP1B was cleared from the lysate; also recorded: retained
- migration [8]: attenuated migration
- nature of effects (cytostatic versus cytotoxic) [9]: primarily cytostatic, rather than cytotoxic
- proliferation ([9]; cells sensitive to Lapatinib, MSI-1436 2 and 5 μM): inhibited proliferation
- phosphorylation of p44/42 MAP kinase [10]: decrease
- tyrosine phosphorylation of p62DOK [10]: significant increase
- sensitivity of xenografts re-expressing wild type PTP1B versus mutant protein [11]: more sensitive

From paper PMC4062594 (Nature chemical biology, 2014)
